This is an account of results in ChEMBL document CHEMBL2157861, “Discovery of 4-morpholino-pyrimidin-6-one and 4-morpholino-pyrimidin-2-one-containing Phosphoinositide 3-kinase (PI3K) p110β isoform inhibitors through structure-based fragment optimisation” (Bioorg Med Chem Lett, 2012).

In brackets after ≈: the same amount, converted by molar mass.

In series [1] the target is Phosphatidylinositol 4,5-bisphosphate 3-kinase catalytic subunit alpha isoform (Homo sapiens, UniProt P42336). Description: Inhibition of human recombinant His6-tagged PI3K p110alpha expressed in baculovirus using DiC8-PI(4,5)P2 as substrate after 20 mins by AlphaScreen assay. In outline: (§1)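 Values are the mean of at least two experiments. Experimental error was within 20% of the value.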
For orientation: Bead proximity is the source of the signal in Alpha formats.

Series [2] has as its target Phosphatidylinositol 4,5-bisphosphate 3-kinase catalytic subunit beta isoform (Homo sapiens, UniProt P42338). The series can be described thus: Inhibition of human recombinant His6-tagged PI3K p110beta expressed in baculovirus using DiC8-PI(4,5)P2 as substrate after 20 mins by AlphaScreen assay. In outline:
as §1

The nature of series [3]: Lipophilicity, log D of the compound by HPLC analysis at pH 7.4. Format: physicochemical. To be noted: buffer. In outline: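 LogD was determined experimentally at pH 7.4 by an HPLC method.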
Series [4] is described as follows: Solubility of the compound in DMSO/HBSS at pH 7.4. The format is physicochemical. A digest of the protocol:
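Solubility was measured from DMSO into HBSS at pH 7.4.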

The next series deals with Liver microsomes. Description: Drug metabolism in human liver microsomes assessed as reactive glutathione adduct formation ratio after 30 mins relative to clozapine. Format: ADME, Microsome. To be noted: 0.5 h. In outline:
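Human liver microsomes at 1 mg/mL were incubated for 30 min in the presence of glutathione. The read-out was the ratio of reactive metabolite formation.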
In general terms: Liver microsomes are vesicles of endoplasmic reticulum, rich in cytochrome P450 enzymes.

Series [5] can be described thus: Half life in human liver microsomes after 30 mins. The format is ADME, Microsome. In outline: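 Half-life was measured after a 30 min incubation with human liver microsomes at 0.5 mg/mL.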
Series [6] addresses Phosphatidylinositol 4,5-bisphosphate 3-kinase catalytic subunit gamma isoform (Homo sapiens, UniProt P48736). The series can be described thus: Inhibition of PI3K p110gamma.
In series [7] the target is T1, Phosphatidylinositol 4,5-bisphosphate 3-kinase catalytic subunit delta isoform (Homo sapiens, UniProt O00329).
T1 sequence (O00329 whole entry): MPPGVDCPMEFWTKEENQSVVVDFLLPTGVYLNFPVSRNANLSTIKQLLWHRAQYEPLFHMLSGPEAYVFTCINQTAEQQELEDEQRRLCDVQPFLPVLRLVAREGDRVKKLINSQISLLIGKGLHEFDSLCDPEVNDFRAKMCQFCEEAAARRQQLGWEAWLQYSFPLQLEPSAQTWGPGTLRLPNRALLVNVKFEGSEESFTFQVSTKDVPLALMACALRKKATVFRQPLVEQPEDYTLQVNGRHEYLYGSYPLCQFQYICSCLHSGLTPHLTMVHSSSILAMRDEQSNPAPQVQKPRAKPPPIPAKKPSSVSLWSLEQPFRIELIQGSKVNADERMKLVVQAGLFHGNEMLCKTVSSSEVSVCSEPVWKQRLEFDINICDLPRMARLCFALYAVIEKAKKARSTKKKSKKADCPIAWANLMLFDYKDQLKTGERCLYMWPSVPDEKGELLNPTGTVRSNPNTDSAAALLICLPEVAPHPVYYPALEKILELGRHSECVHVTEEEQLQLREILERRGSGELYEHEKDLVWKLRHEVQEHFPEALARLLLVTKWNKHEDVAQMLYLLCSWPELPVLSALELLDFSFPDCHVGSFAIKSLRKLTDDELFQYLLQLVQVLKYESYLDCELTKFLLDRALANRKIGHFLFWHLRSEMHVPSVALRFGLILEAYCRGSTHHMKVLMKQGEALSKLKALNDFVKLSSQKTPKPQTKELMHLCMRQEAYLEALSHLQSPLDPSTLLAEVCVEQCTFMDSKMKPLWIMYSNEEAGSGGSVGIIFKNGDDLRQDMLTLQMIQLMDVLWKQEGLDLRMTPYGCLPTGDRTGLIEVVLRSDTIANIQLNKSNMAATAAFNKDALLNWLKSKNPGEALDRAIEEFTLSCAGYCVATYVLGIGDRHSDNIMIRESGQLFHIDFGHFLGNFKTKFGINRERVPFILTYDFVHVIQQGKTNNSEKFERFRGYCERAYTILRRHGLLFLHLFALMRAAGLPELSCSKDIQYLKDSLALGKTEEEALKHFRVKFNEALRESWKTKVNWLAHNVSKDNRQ
Description: Inhibition of PI3K p110delta.

Chain of Phosphatidylinositol 4,5-bisphosphate 3-kinase catalytic subunit beta isoform (P42338 whole entry, canonical isoform): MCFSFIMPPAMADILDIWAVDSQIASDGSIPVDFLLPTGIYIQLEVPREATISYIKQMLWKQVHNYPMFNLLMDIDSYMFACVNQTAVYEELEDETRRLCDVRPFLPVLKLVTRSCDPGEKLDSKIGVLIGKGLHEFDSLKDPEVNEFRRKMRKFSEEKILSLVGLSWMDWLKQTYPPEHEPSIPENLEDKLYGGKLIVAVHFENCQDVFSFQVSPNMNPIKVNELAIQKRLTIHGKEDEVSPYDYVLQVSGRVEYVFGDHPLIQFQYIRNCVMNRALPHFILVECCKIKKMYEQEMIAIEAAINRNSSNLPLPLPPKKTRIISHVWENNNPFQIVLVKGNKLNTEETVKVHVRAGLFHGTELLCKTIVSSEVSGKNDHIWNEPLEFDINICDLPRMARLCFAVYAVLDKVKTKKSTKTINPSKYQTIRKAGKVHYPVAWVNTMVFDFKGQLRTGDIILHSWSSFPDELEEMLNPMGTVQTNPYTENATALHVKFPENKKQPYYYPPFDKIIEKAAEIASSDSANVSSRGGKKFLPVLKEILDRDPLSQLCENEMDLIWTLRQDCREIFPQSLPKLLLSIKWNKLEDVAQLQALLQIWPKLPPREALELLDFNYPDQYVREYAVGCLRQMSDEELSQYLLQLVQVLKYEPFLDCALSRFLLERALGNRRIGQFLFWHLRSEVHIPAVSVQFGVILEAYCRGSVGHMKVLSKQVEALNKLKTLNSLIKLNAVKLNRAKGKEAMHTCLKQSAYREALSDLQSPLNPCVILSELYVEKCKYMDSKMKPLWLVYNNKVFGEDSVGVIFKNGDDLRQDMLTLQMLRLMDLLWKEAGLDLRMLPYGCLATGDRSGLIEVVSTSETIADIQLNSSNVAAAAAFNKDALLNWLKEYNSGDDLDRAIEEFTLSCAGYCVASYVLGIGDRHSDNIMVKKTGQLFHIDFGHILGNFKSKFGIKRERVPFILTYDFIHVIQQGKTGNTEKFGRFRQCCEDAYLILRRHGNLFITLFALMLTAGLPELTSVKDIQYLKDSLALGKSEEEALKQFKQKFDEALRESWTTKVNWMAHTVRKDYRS
Chain of Phosphatidylinositol 4,5-bisphosphate 3-kinase catalytic subunit alpha isoform (P42336 whole entry, canonical isoform): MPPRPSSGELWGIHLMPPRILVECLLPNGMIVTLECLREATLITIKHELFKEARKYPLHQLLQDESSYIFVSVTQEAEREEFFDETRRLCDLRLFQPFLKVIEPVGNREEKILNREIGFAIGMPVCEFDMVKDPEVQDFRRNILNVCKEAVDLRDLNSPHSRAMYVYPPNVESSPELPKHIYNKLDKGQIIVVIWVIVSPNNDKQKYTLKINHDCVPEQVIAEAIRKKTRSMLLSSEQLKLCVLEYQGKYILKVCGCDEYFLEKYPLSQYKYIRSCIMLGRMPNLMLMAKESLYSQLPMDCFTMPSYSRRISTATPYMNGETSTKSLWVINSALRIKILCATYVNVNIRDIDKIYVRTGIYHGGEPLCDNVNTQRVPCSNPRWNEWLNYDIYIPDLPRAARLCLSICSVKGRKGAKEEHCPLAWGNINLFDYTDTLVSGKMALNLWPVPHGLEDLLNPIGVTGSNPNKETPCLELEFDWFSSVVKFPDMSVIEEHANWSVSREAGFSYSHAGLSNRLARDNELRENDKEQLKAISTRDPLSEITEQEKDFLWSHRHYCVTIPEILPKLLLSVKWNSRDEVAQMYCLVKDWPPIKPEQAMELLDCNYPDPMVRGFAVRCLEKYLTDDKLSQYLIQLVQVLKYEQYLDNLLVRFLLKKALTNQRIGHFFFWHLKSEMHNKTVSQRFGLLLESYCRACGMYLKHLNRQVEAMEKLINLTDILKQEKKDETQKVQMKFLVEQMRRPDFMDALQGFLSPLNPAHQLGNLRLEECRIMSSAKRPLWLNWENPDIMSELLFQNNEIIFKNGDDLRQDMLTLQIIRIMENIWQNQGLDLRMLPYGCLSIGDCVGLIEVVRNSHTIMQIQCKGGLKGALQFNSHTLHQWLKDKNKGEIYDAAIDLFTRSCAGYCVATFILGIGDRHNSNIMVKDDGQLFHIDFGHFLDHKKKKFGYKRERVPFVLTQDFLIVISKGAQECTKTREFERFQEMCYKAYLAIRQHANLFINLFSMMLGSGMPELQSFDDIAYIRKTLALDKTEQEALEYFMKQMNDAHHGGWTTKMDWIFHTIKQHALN
Chain of Phosphatidylinositol 4,5-bisphosphate 3-kinase catalytic subunit gamma isoform (P48736 whole entry, canonical isoform): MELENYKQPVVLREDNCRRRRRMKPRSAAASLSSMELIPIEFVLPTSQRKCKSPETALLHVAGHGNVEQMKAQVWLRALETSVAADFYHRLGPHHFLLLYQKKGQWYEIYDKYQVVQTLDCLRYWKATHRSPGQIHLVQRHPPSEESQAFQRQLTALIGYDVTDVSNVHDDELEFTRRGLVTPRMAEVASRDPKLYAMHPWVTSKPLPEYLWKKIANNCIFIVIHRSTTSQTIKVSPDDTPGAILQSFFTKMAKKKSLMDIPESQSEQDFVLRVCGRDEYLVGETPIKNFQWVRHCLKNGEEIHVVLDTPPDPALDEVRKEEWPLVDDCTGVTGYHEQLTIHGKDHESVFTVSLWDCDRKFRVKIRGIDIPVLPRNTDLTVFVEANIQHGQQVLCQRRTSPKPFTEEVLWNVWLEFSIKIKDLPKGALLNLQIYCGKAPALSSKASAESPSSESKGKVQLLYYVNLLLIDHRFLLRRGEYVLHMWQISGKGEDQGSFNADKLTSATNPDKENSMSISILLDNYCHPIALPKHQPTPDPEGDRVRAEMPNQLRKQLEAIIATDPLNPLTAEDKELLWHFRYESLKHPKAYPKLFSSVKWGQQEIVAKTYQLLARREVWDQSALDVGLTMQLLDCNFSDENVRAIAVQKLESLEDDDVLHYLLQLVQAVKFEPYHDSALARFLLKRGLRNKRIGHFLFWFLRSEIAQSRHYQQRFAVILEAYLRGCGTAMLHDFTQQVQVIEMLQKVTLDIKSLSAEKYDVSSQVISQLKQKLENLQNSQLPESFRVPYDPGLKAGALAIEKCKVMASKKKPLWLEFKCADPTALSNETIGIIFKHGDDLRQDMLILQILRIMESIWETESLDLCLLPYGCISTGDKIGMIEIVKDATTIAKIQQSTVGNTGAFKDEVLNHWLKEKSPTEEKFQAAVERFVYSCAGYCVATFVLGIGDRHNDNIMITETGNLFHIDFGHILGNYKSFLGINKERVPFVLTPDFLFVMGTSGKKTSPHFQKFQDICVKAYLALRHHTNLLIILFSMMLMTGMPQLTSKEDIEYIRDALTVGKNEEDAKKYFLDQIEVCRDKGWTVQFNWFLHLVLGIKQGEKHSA

In the case of `O=c1cc(N2CCOCC2)nc(NCc2cccc(Cl)c2Cl)[nH]1`, the IC50 in series [1] was 3 µM; in series [2], 0.084 µM.
`O=c1cc(NCc2ccccc2)[nH]c(N2CCOCC2)c1` displayed a logD in series [3] of 1.8. Moreover, the IC50 in series [1] was determined as 142 µM; in series [2], 34 µM.
For `O=c1nc(N2CCOCC2)cc(NCc2ccccc2)[nH]1`, the logD in series [3] turned out to be 0.5. For the same molecule, the IC50 in series [1] is over 83.3 µM; in series [2], 29 µM.
On to `c1ccc(CNc2cc(N3CCOCC3)ncn2)cc1`, for which the IC50 in series [1] is over 83.3 µM; in series [2], 36 µM.
`O=c1cc(N2CCOCC2)nc(NCc2ccccc2)[nH]1` displayed a logD in series [3] of 1.2. For the same molecule, the half-maximal inhibitory concentration (IC50) in series [1] worked out at 12.2 µM; in series [2], 1.9 µM.
In the case of `O=c1nc(N2CCOCC2)cc(NCc2cccc3ccccc23)[nH]1`, the solubility in series [4] was over 100 µM. For the same molecule, in series [3], the logD was 1.5. Further, the IC50 is over 83.3 µM in series [1] and 2.6 µM in series [2]. Moreover, in the series with Liver microsomes, the Ratio is 0. This molecule gave a half-life in series [5] of over 115 min.
For `NC(=O)c1cc(N2CCOCC2)nc(NCc2ccccc2)n1`, the IC50 in series [2] was 2.5 µM.
For the molecule `OCc1cc(NCc2ccccc2)nc(N2CCOCC2)c1`, the results for the IC50 in series [1] and in series [2] were 119 µM and 43 µM, respectively.
Turning to `COC(=O)c1cc(NCc2ccccc2)nc(N2CCOCC2)c1`, the IC50 in series [1] turned out to be 240 µM; in series [2], 32 µM.
As to `C[C@H](Nc1cc(N2CCOCC2)nc(=O)[nH]1)c1cccc2ccccc12`, the IC50 in series [1] was found to be 52.8 µM; in series [2], 10 µM.
`C[C@@H](Nc1cc(N2CCOCC2)nc(=O)[nH]1)c1cccc2ccccc12`: the IC50 stood at 146 µM in series [1] and 36 µM in series [2].
On to `NCc1nc(NCc2ccccc2)cc(N2CCOCC2)n1`, for which the IC50 is over 83.3 µM in series [1] and 87 µM in series [2].
`O=c1cc(NCc2ccccc2)nc(N2CCOCC2)[nH]1` yielded a logD in series [3] of 1.1. For the same molecule, the IC50 stood at 283 µM in series [1] and 63 µM in series [2].
As to `Cc1cc(C(C)Nc2ccccc2)c2nc(N3CCOCC3)cc(=O)n2c1` (stereo not given), the logD in series [3] was determined as 3.6. Besides, in series [1], the IC50 was determined as 5.7 µM.
On to `Cc1cc(N2CCOCC2)nc(NCc2ccccc2)n1`, for which the IC50 in series [2] was found to be 130 µM.
With `CN(C)C(=O)c1cc(N2CCOCC2)nc(NCc2ccccc2)n1`, the IC50 in series [2] amounted to 25 µM.
For `O=c1cc(N2CCOCC2)nc(NCc2cccc(Cl)c2)[nH]1`, the IC50 in series [1] stood at 7.9 µM; in series [2] it was 0.47 µM.
The like results for `O=c1nc(N2CCOCC2)cc(NCc2cccc(Cl)c2Cl)[nH]1` were, in that order, 100 µM and 1.5 µM.
As for `Nc1nc(NCc2ccccc2)cc(N2CCOCC2)n1`, the IC50 in series [1] was over 83.3 µM; in series [2], 110 µM.
For `N#Cc1nc(NCc2ccccc2)cc(N2CCOCC2)n1`, the IC50 in series [1] came out at 41.4 µM; in series [2] it was 1.6 µM.
As for `O=c1cc(N2CCOCC2)nc(NCc2c(Cl)cccc2Cl)[nH]1`, the IC50 came out at 3.38 µM in series [1] and 1.5 µM in series [2].
As for `CNC(=O)c1cc(N2CCOCC2)nc(NCc2ccccc2)n1`, the IC50 in series [2] was 23 µM.
Take `O=c1cc(N2CCOCC2)nc(NCc2cc(Cl)ccc2Cl)[nH]1`: the IC50 in series [1] was found to be 4.52 µM; in series [2] it was 1.4 µM.
In series [4], `O=c1cc(N2CCOCC2)nc(NCc2cccc3ccccc23)[nH]1` had a solubility of 4.5 µM (≈ 1.51 µg/mL). Further, in series [3], the logD stood at 2.4. Besides, the IC50 came to 4.3 µM in series [1], 0.093 µM in series [2], 18.5 µM in series [6] and 0.14 µM in series [7]. Moreover, the Ratio with Liver microsomes turned out to be 0.21. This molecule showed a half-life in series [5] of 41 min.
As for `O=c1cc(N2CCOCC2)nc(NCc2ccccc2Cl)[nH]1`, the IC50 amounted to 4.88 µM in series [1] and 0.57 µM in series [2].

Broadly, the IC50 is the concentration at which inhibition is half-maximal. The term logD denotes lipophilicity at a set pH, counting ionised and neutral species. Lower therefore signals lower lipophilicity. One may read the solubility as the concentration that dissolves in the medium under given conditions. The low end stands for little dissolved substance, the high end for much dissolved substance. One may read the half-life as the time in which the quantity being followed falls by half. High values mean slow decline, low ones rapid decline.
